PKD1 inh – inhibitors of human PKD1 kinase | Q15139 | PKD1 kinase fluorescence polarization assay | inhibition, % (test concentration not listed) | hit rate 0.056% among 200,000
Wee1 stabilizer – inhibitors of human Wee1 degradation; P30291; HeLa Luc-Wee1K328M stability, luciferase luminescence; 100% = proteasome inhibitor MG132 effect; reporter increase, % at 5 µM; hit rate 1.2% among 220,000; AID 1321;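 active means activation above the mean of all tested compounds plus 3 SD, set per screening run, cut at about 8.8% in these data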;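 further: cells exposed to compound for 20 h before luminescence read; 0% = DMSO alone and 100% = MG132 at 30 µM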
L major viab – reduces viability of Leishmania major promastigotes. inhibition, % at 10 µM. resazurin fluorescence viability. AID 1063. hit rate 9% among 200,000;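 further: promastigotes grown with compound for 44 hours at 28 °C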
Rad51 HR inh – blocks human Rad51 in homologous recombination | Q06609 | hit rate 0.085% among 200,000 | hRad51 DNA strand exchange, fluorescence dequenching | inhibition, % at 10 µM;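 active means inhibition above 40% at the single screening dose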;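 further: 0% = DMSO control wells and 100% = blanks with heterologous ssDNA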
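Test system – preformed human Rad51 ssDNA filaments · Reagent – Donor/quencher-labelled 47-bp dsDNA substrate · Incubation – 37 °C 15-min filament assembly, 30-min compound preincubation, 15-min exchange · Signal – FRET fluorescence dequenching, excitation 485 nm, emission 520 nm · Read-out – percent inhibition from fluorescence, normalised to plate control and blank means · Benchmarks – plate control and blank wells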
Arbovirus anti – antivirals against arbovirus infection; AID 1251; hit rate 0.37% among 200,000; inhibition, % at 10 µM; arbovirus infection cell-based antiviral screen; in the data active means inhibition above about 30%
CHOP inh – inhibitors of CHOP induction in ER stress response. CHO-K1 CHOP-promoter luciferase, tunicamycin-induced, 15-18 h. inhibition, % at 10 µM. hit rate 3.8% among 220,000. AID 2732;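 active means compounds that reduced the stress-induced luciferase reporter signal by more than about 70% of percent inhibition, limit read from the data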;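 further: 0% = tunicamycin plus vehicle and 100% = wells without tunicamycin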
Wee1 stab conf – human Wee1 degradation inhibition, confirmation; shares compounds with Wee1 stabilizer; HeLa Luc-Wee1K328M degradation, luminescence; vehicle 0%, proteasome-blocked wells 100%; activation, % at 5 µM; hit rate 4% among 1,100; in the data active means activation above about 8.9%
Active calls of the source: *; . = no result shown. Hits are enriched below; roughly 12% of the tested compounds scored in any of these assays. Unless noted, no stated cut-off is given here; in the data, active means inhibition above about 50%; inactive means the rest.

SMILES	PKD1 inh	Wee1 stabilizer	L major viab	Rad51 HR inh	Arbovirus anti	CHOP inh	Wee1 stab conf
CCOc1ccc(C(=O)CC(NCc2cccs2)C(=O)O)cc1 (stereo unspecified)	11	4	13	8	-1	37	.
Cc1cccc(C)c1NC(=O)CN(c1ccccn1)S(=O)(=O)c1ccccc1	-7	0	6	3	2	2	.
Cc1cccc(-c2cc(C(=O)NCc3ccccn3)c3ccccc3n2)c1	-2	0	6	-2	2	11	.
CC(=O)c1ccc(NC(=O)CSc2nnc(Cn3cnc4ccccc43)o2)cc1	1	16*	-4	7	10	-4	2
O=C(Cn1cnc2ccccc2c1=O)Nc1ccc2c(c1)OCCO2	1	11*	2	-3	7	-16	6
O=C(COc1ccc(C(=O)c2ccc(F)cc2)cc1)NCc1ccc(F)cc1	-5	11*	-5	-7	-5	67	14*
COc1cccc2cc(C(C)N(CCCN3CCOCC3)C(=S)Nc3ccc(C)c(C)c3)oc12 (stereo unspecified)	-6	33*	6	3	7	13	0
O=[N+]([O-])c1cc(C(F)(F)F)ccc1Sc1nccn1Cc1ccccc1	-11	-3	-3	0	-14	38	.
O=C(CCSc1ccc(Cl)cc1)N1CCCCCC1	-5	3	-2	2	-3	-9	.
CCOc1ccc(NC(=S)Nc2ccc(OCc3ccccc3)cc2)cc1	2	16*	52*	-2	1	4	1
O=c1/c(=C/c2ccc(O)cc2)sc2nc3cc(Br)cnc3n12	3	1	-4	-14	-5	-23	.
O=C(NCCCN1CCOCC1)C(=O)N/N=C/c1c(Cl)cccc1Cl	1	16*	-3	-7	15	13	3
CNS(=O)(=O)c1cccc(C(=O)OCC(=O)Nc2ccc(Cl)cn2)c1	.	12*	.	4	.	-30	1
CCOC(=O)N1CCN(C(=O)CSc2nc3ccccc3c(=O)n2-c2ccccc2)CC1	-15	11*	-3	-4	-1	14	4
Cc1ccc(C)c(S(=O)(=O)N2CCC(c3nc4c(nnn4Cc4ccc(F)cc4)c(=O)[nH]3)CC2)c1	-12	-1	0	1	-36	52	.
O=C(Nc1ccccc1)C1=C[C@H](c2ccc(Br)cc2)C[C@H](OCc2ccc(CO)cc2)O1	2	11*	16	4	-9	15	5
N#C/C(=C/c1ccc(F)cc1)c1nc(CCN2C(=O)c3ccccc3C2=O)cs1	-2	2	-5	-4	4	15	.
OC12CCCCC1C(c1ccc3c(c1)OCO3)N(Cc1cccc(F)c1)CC2 (stereo unspecified)	-13	0	11	-3	-13	61	.
Cn1c2c(c(=O)c3ccccc31)CCC(C)(C)O2	-3	11*	-7	10	-7	40	1
Cc1ccc(NC(=O)Nc2ccc(Cl)cn2)cc1	3	11*	4	2	-2	-19	4
CN(Cc1cnn(-c2ccc(F)cc2)c1)Cc1nc(Cc2ccccc2)no1	-4	1	-4	-2	0	-29	.
COc1ccc(NC(=S)NC(=O)CC(C)C)c(OC)c1	-2	2	-4	-5	-7	-3	.
COCCN(C(=O)Cc1cccs1)C(C(=O)NCc1ccc(OC)cc1)c1ccc(C)cc1 (stereo unspecified)	-1	0	31	9	-1	26	.
CN(C)S(=O)(=O)c1cccc(NC(=O)Cn2cc(C(F)(F)F)cc(Cl)c2=O)c1	11	3	-5	-2	9	1	.
Cc1nc2ccccc2c(=O)n1CCCN1CCOCC1	.	0	.	7	.	3	.
O=S(=O)(c1cccs1)N1CCN(c2ccc(O)cc2)CC1	.	23*	.	14	.	35	-2
COc1cc(C(=O)NCc2nnc(SCC(=O)Nc3nc4ccccc4s3)o2)cc(OC)c1OC	-10	12*	71*	-15	-13	4	1
Cc1nc2ccccc2n1CCN1CCOCC1	13	12*	-11	.	6	13	-1
CCC1CCC(NC(=O)Nc2cccc(OC)c2)CC1 (stereo unspecified)	1	16*	-4	5	-21	-13	4
O=C(COC(=O)c1cc(=O)c2ccccc2o1)NC1CCCCC1	5	17*	-8	-1	6	-4	3

Screening data deposited in PubChem by several laboratories.
